# Compounds with a hit are over-represented: about 3.5% of the library has one in this group of screens.
# MrgX1 antag: blocks BAM8-22 activation of human MrgX1 receptor; B-score at 10 µM; MRGX1-HEK293 calcium flux, Fluo-4, BAM8-22 antagonism; hits give low values; AID 588676; actives 1.3% (n = 310,000);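 active = calcium-response B-score plate-corrected more than 3 library SD below zero, starting fluorescence within 5 deviations, no agonist response on first addition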;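 also: peak minus trough fluorescence over baseline after final BAM8-22 challenge near maximal dose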
# MrgX1 ag: human MrgX1 receptor agonism, primary screen. B-score at 10 µM. Q96LB2. actives 0.44% (n = 310,000). MrgX1-HEK293 cells, Fluo-4 calcium fluorescence, agonist mode; hits give high values;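 active = calcium response B-score plate-corrected fluorescence ratio at least 3 library SD, with starting fluorescence B-score inside 5 SD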
#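 Material – MrgX1-expressing HEK293 cells · Input – 15,000 cells seeded per well · Dosing – compound as first of three additions · Times – overnight seeding, then 1 h dark dye loading · Measured by – kinetic Fluo-4 NW fluorescence of intracellular calcium · Read-out – B-scored fluorescence response ratio · Benchmarks – positive and negative control wells on each plate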
# MrgX1 PAM: human MrgX1 positive allosteric modulation, primary screen; B-score at 10 µM; Q96LB2; MrgX1-HEK293, Fluo-4 calcium flux, FDSS; hits give high values; actives 0.63% (n = 310,000); AID 588675;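 active = plate-corrected calcium response at least 3 library SD above typical, normal starting fluorescence, not activating the receptor alone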;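 also: compound read alongside a low EC10 to EC30 dose of BAM8-22 agonist; peak minus trough fluorescence over baseline measured at the second addition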
# RGS4 inh: inhibitors of human RGS4; P49798; HEK293 M3R/RGS4 inducible, Fluo-4 calcium flux; hits give high values; triggered by carbachol at its EC20; B-score at 10 µM; actives 0.45% (n = 310,000); AID 463165;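 active = B-score, a plate-corrected calcium signal, over three deviations above library mean, with baseline fluorescence within five deviations of library mean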;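 also: RGS4 expression induced by doxycycline in cells with stable M3 receptor; B-score is computed from the integrated fluorescence ratio over baseline after carbachol; higher B-score means a larger calcium signal and so more RGS4 inhibition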
# Target sequence (P49798 whole entry, looked up): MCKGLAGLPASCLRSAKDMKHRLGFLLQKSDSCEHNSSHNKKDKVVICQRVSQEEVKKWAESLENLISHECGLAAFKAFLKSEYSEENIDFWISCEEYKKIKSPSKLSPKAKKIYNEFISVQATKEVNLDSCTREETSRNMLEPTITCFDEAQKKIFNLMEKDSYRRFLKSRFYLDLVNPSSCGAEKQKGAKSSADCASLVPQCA
# RGS4 act: potentiators or activators of RGS4 | HEK293 M3R/inducible RGS4, carbachol calcium flux Fluo4; hits give low values | AID 463111 | B-score at 10 µM | actives 0.92% (n = 310,000);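 active = B-score of the integrated calcium signal more than 4 SD below the library mean, with starting fluorescence not abnormally high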;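 also: negative B-score means reduced calcium response which marks RGS4 activation or potentiation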
#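 Assay system: HEK293 FlpIn-TREx cells, stable M3R, doxycycline-inducible RGS4 / Probe or stimulus: carbachol, ECmax concentration / Times: overnight RGS4 induction, 30 min dye load 37 °C, 20 min compound RT / Signal: kinetic calcium fluorescence imaging with Fluo4-AM dye, 2 µM / Measure: Agonist-evoked peak-minus-minimum fluorescence over baseline, integrated ratio, B score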
# Numbers without * were called inactive; i = inactive.
SMILES,MrgX1 antag,MrgX1 ag,MrgX1 PAM,RGS4 inh,RGS4 act
Cc1c(Cl)cccc1NC(=O)COC(=O)c1c2c(nc3ccccc13)CCN(Cc1ccccc1)C2,i,i,i,i,i
Cc1ccc(SCc2[nH]nc3c2C2(CCSCC2)C(C#N)=C(N)O3)cc1,i,i,i,i,i
CCN=C1SC(C(=O)Nc2cccc(Cl)c2)CC(=O)N1CC (stereo not given),i,i,i,i,i
Cc1ccc(C(=O)N/N=C/C=C/c2ccccc2)o1,-7.01*,i,i,i,i
CCNc1ccc(S(=O)(=O)N(C)C)cc1NCC(=O)Nc1ccc(F)c(Cl)c1,i,i,i,i,i
O=[N+]([O-])c1ccc(N/N=C/C=C/c2ccco2)cc1,-10.4*,i,i,i,-7.36*
C#CCSc1ncc(-c2ccccc2)cn1,-7.5*,i,i,i,i
CCCCn1c(SCc2cccc([N+](=O)[O-])c2)nc2ccsc2c1=O,i,i,i,i,-8.05*
COc1ccc(/C=C2\SC(=S)N(C(C(=O)O)c3ccccc3)C2=O)c(OC)c1 (stereo not given),-5.17*,i,i,i,i
Nc1nc(C23CC4CC(CC(C4)C2)C3)[nH]c(=O)n1,i,i,i,i,i
COCCN(C(=O)c1snc(C(N)=O)c1N)C(C(=O)NC1CCCCC1)c1ccc(F)cc1 (stereo not given),i,i,i,i,i
Cn1c(=O)c(=O)n(C)c2cc(S(=O)(=O)CCC(=O)Nc3ccc(C(F)(F)F)cc3)ccc21,i,i,i,i,i
CCCCC1S/C(=N/N=C/c2ccc(OC)cc2)N(Cc2ccc(OC)cc2)C1=O (stereo not given),-5.31*,i,i,i,i
C[C@H](NC(=O)c1nc[nH]c1C(=O)NCCCCCNC(=O)OC(C)(C)C)C(=O)OCc1ccccc1,i,i,7.76*,i,-7.83*
Clc1ccccc1-c1nnc(-c2ccc3c(c2)OCO3)o1,i,i,i,i,i
Cc1cccc(-n2ncc3c2CCCC3NC(=O)CCN2Cc3ccccc3C2=O)c1C (stereo not given),i,i,i,i,i
COC(=O)C(C)Sc1nc2c(cnn2-c2ccc(F)cc2)c(=O)[nH]1 (stereo not given),i,i,i,i,i
OC(CNCCC1C=Nc2ccccc21)Cn1c2ccc(Cl)cc2c2cc(Cl)ccc21 (stereo not given),i,i,i,7.4*,i
O=C1CCCN1CCCNCC(O)c1ccccc1 (stereo not given),i,i,i,i,i
OCCNC(=S)c1ccccc1,i,i,i,i,i
Nc1nc2c(s1)CCc1c-2cnn1-c1ccccc1,i,33.3*,i,i,i
O=C(/C=C/c1ccc(N2CCC(c3ccccc3)=N2)cc1)c1ccccc1,i,i,i,i,-7.94*
CCOc1ccc(-c2nnc3n2N=C(c2ccc(OC)cc2)CS3)cc1,i,i,i,i,i
CCN1C(=O)N/C(=C/c2ccc(C)o2)C1=O,i,i,i,i,i
C[C@H](NC(=O)c1nc[nH]c1C(=O)N[C@@H](CCCCNC(=O)OC(C)(C)C)C(=O)OC(C)(C)C)C(=O)OCc1ccccc1,i,i,i,i,i
O=C(c1ccc2ccccc2c1)N1CCN(Cc2ccccc2)CC1,i,i,i,i,i
O=C(c1cc(-c2ccccc2Cl)nc2ccccc12)N1CCN(c2ccccc2O)CC1,i,i,i,i,-7.61*
CCn1c(SCC(=O)Nc2ccc3c(c2)oc2ccccc23)nnc1-c1ccc(N)cc1,i,i,i,7.96*,i
CC(=O)N1N=C(c2ccncc2)CC1c1ccccc1O (stereo not given),-7.55*,i,i,i,i
CCOC(=O)c1c(C)[nH]c(C)c1S(=O)(=O)N1CCN(C(=O)c2ccco2)CC1,i,i,i,i,i

# Assay outcomes from PubChem BioAssay.
